The source of these data is PubChem BioAssay AID822 (SRMLSC, 2007).

The structures appear in SMILES notation.

This assay concerns HUVEC proliferation, viability ATP luminescence. Briefly: growth suppression of umbilical vein endothelial cells – cell-based, HUVEC, ATP luminescence, dose response (AID 822).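 Further: cells exposed to compound for 72 h before the ATP read.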 The method in brief:
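Assay system: HUVEC primary endothelial cells, low passage (≤12) / Input: 1250 cells per well / Compound dosing: dose series 0.039 to 20 µM, DMSO 0.2% / Timing: 72 h compound exposure at 37 °C / Measured by: CellTiter-Glo ATP luminescence / Read-out: percent viability relative to median untreated cell signal, EC50 via four-parameter fit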
By EC50 is commonly meant the midpoint of the concentration-response curve. With `CC(C)(C)C1CC=C2C(C#N)=C(N)C(C#N)(C#N)C(c3cccs3)C2C1` (stereo not drawn), the EC50 is 12.2 µM.

In the case of `NS(=O)(=O)c1ccc(N=Cc2c(O)n(C3CCCCC3)c(=O)n(C3CCCCC3)c2=O)cc1`, the EC50 was 5 µM.

For the compound `CCCCN(C)S(=O)(=O)c1ccc(C(=O)Nc2nnc(-c3cccs3)o2)cc1`, the EC50 was 1.69 µM.

For `COc1ccc(S(=O)(=O)Nc2ccc(O)c3ccccc23)cc1`, the EC50 is 2.45 µM.

With `Cc1cccc2c1N(CCCOc1ccc(C(C)(C)C)cc1)C(=O)C2=O`, the EC50 is 9.1 µM.

`O=C(Nc1ccc(OC(F)F)c(Cl)c1)Nc1ccc2c(c1)OCO2`: the EC50 was 14.8 µM.

For the compound `CCOC(=O)c1c(OCC)[nH]c2c1cc(O)c1ccccc12`, the EC50 was 17.4 µM.

As to `Cn1c(=O)n(C)c2cc(NC(=O)CCl)ccc21`, the EC50 was 12.2 µM.

As to `Cc1nc2c(C(=O)NCCC(C)C)c[nH]n2c(=O)c1Cc1ccccc1F`, the EC50 was 7.02 µM.

As to `c1ccc(-c2nccc(-c3ccc(-n4cnc5ccccc54)cc3)n2)cc1`, the EC50 is 14.9 µM.

Turning to `CCOC(=O)c1c(C)[nH]c(C(=O)OC/C(O)=C(\C#N)c2nc3ccccc3[nH]2)c1C`, the EC50 was 11.6 µM.

As for `CC(C)Cn1c(N)c(C(=O)NCc2cccs2)c2nc3ccccc3nc21`, the EC50 was 10.5 µM.

Consider `O=[N+]([O-])c1cccnc1N1CCC(c2cc(-c3cccc(C(F)(F)F)c3)n[nH]2)CC1`, for which the EC50 was 10.6 µM.

Consider `CCCCc1oc2ccccc2c1C(=O)c1cc(I)c(OCCN(CC)CC)c(I)c1`, for which the EC50 was 5.72 µM.

Turning to `O=C(CSc1nnc(-c2ccccc2O)o1)Oc1ccc(OCc2ccccc2)cc1`, the EC50 is 10.1 µM.

As to `COc1cccc(-c2nnc(Nc3nc4c(F)cccc4s3)o2)c1`, the EC50 is 8.57 µM.

Regarding `Cc1ccc2oc3c(c(=O)c2c1)C(c1cccc(Br)c1)N(Cc1ccco1)C3=O` (stereo not drawn), the EC50 was 19.9 µM.

Regarding `Cc1ccsc1/C=C/C1=Cc2c(sc(NC(=O)CSc3n[nH]c(N)n3)c2C#N)C(C)(C)C1`, the EC50 was 17.7 µM.

As to `Cc1cc(C)c2c(c1)SC1=NC(c3ccccc3)(C(F)(F)F)NC(=O)N12` (stereo not drawn), the EC50 is 8.47 µM.

Consider `CCOC(=O)c1sc(NC(=O)CSc2nnnn2-c2ccc(C)cc2C)nc1C`, for which the EC50 was 13.7 µM.

For `C=C(C)COc1ccc(-c2n[nH]c(C)c2-c2ccccc2OC)c(O)c1`, the EC50 is 13 µM.

For `CC(C)(C)c1nn(-c2ccccc2)c2[nH]c(=O)c(CNCc3ccc4c(c3)OCO4)cc12`, the EC50 was 8.15 µM.

For the compound `Oc1c(CN2CCN(c3ccccn3)CC2)cc(Cl)c2cccnc12`, the EC50 is 7.42 µM.

Regarding `CCN(CC)CCn1c(=N)n(CCOc2ccccc2)c2ccccc21`, the EC50 is 14.2 µM.

Turning to `Oc1ccccc1-c1nnc(SCCN2CCOCC2)n1Cc1ccccc1`, the EC50 was 13.6 µM.

On to `Cc1ccc(-c2nn3c(C)nnc3s2)cc1NC(=O)c1ccc(-c2cccc(Cl)c2)o1`, for which the EC50 was 4.71 µM.

On to `COc1ccc(C(=O)Nc2ccccc2C(=O)N(Cc2ccco2)C(C(N)=O)C(C)C)cc1` (stereo not drawn), for which the EC50 was 14.6 µM.

For `CCc1ccc(-c2nc(CN3CCC(C(=O)N4CCN(c5ccccc5)CC4)CC3)c(C)o2)cc1`, the EC50 is 4.09 µM.

With `Cc1cccc(-c2nnc(NC(=O)c3ccc(Cl)cc3)o2)c1`, the EC50 is 2.78 µM.

Consider `CCN(CCNC(=O)C1CCN(Cc2nc(-c3ccc(Cl)cc3)oc2C)CC1)c1ccccc1`, for which the EC50 was 5.82 µM.

`COC(=O)C1=C(O)/C(=C\c2ccc(CNC(=O)C(=O)Nc3ccc(C)c(C)c3)o2)N=C1C`: the EC50 is 13.3 µM.

Regarding `O=C(Nc1cccc(-c2nc3ncccc3o2)c1)c1cc2ccccc2o1`, the EC50 is 14.1 µM.

Take `Cc1ccc(C(=O)Nc2ncc(Cc3ccc(F)cc3)s2)o1`: the EC50 was 0.277 µM.

Take `Cc1sc2nc(SCC(=O)C(C)(C)C)n(Cc3ccco3)c(=O)c2c1C`: the EC50 is 13.9 µM.

With `O=C(Nc1ccccc1)c1cccc(-c2nnc(-c3ccccc3)o2)c1`, the EC50 is 10.6 µM.

On to `CN(C)c1ccc(/C=C(\C#N)C(=O)Nc2nc3c(s2)CCN(Cc2ccccc2)C3)cc1`, for which the EC50 was 3.88 µM.

As to `CCC(C)[C@@H](NC(=O)OC(C)(C)C)c1nnc(S(=O)(=O)Cc2cccc(C)c2)o1` (stereo partly drawn), the EC50 is 19.3 µM.

Take `CCCCN(Cc1ccco1)C(=O)c1cc2c(=O)[nH]c3ccc(C)cc3c2s1`: the EC50 is 4.57 µM.

`CCCCN(CC)S(=O)(=O)c1ccc(C(=O)Nc2nnc(-c3ccccc3Cl)o2)cc1`: the EC50 is 3.8 µM.

Take `CCOC(=O)c1ccc(NC(=O)CCc2nc(-c3cccc(C)c3)no2)cc1`: the EC50 was 19.2 µM.

In the case of `CCCCCCCCOC(=O)C1=C(C)Nc2nnnn2C1c1cccs1` (stereo not drawn), the EC50 is 6.74 µM.

Regarding `CCOC(=O)c1sc(NC(=O)CSc2nnnn2-c2ccc(C)c(C)c2)nc1C`, the EC50 was 6.65 µM.

Consider `CC(C)(C)OC(=O)N[C@@H](Cc1ccccc1)c1nnc(S(=O)(=O)Cc2cccc(F)c2)o1`, for which the EC50 was 14.3 µM.

In the case of `Cc1ccccc1NS(=O)(=O)c1ccc(N2CCCC2=O)cc1`, the EC50 was 19.6 µM.

With `COc1ccc(Cc2nc(C(=O)Nc3ccc(Cl)cc3)cs2)cc1`, the EC50 was 19.9 µM.

Consider `Cc1ccc(C2Oc3ccccc3C3=C2C(c2cccs2)n2ncnc2N3)cc1` (stereo not drawn), for which the EC50 was 13.4 µM.

On to `CCOC(=O)c1sc2nc(C(C)C)c3c(c2c1N)CC(C)(C)OC3`, for which the EC50 was 20.8 µM.

With `O=c1[nH]c(=O)n(Cc2ccccc2)c2nc(-c3ccco3)cc(C(F)(F)F)c12`, the EC50 is 17 µM.

`COc1ccc(OC)c(CCNC(=O)Cn2sc3nc(C)cc(C)c3c2=O)c1`: the EC50 is 12.1 µM.

Turning to `O=C(Nc1ccc2c(c1)OCO2)c1cc(C2CC2)on1`, the EC50 was 6.54 µM.

For `COC(=O)NC(=C(Cl)Cl)S(=O)(=O)c1ccccc1`, the EC50 was 8.53 µM.

On to `O=C(CC1CCCCC1)c1c(O)c2ccccc2oc1=O`, for which the EC50 is 4.66 µM.

Turning to `CC1=C(SCCC#N)S/C(=C2\SC(C)=C(SCCC#N)S2)S1`, the EC50 was 9.1 µM.

With `Cc1ccccc1CS(=O)(=O)c1nnc([C@H](Cc2ccccc2)NC(=O)OC(C)(C)C)o1`, the EC50 was 11.4 µM.

With `COc1ccc(C(C[N+](=O)[O-])c2c(-c3ccccc3)cc3ccccn23)cc1` (stereo not drawn), the EC50 is 11.1 µM.

As to `CC1CCCCN1S(=O)(=O)c1ccc(C(=O)Nc2nnc(-c3ccccc3Cl)o2)cc1` (stereo not drawn), the EC50 was 2.71 µM.

On to `C=C(C)COc1ccc(-c2n[nH]c(C)c2Oc2ccccc2OC)c(O)c1`, for which the EC50 was 10.9 µM.

Turning to `CC1(C)CC(=O)C2=C(C1)Oc1nc3ccccc3cc1C2C(C#N)C#N` (stereo not drawn), the EC50 was 11.4 µM.

For the compound `O=c1/c(=C/c2ccco2)sc2n1CN(c1cccc(Br)c1)CN=2`, the EC50 was 15.7 µM.

As to `CCOC(=O)c1c(N)sc2c(OC)c(Br)ccc12`, the EC50 was 16.8 µM.

Regarding `COc1cc(-c2nc(-c3ccc(NC(=O)c4ccc(Br)o4)cc3)no2)cc(OC)c1OC`, the EC50 was 7.42 µM.

`Cc1ccc2c(c1)c1c(n2CC(O)Cn2c(C)nc3ccccc32)/C(=N\O)CCC1` (stereo not drawn): the EC50 was 8.98 µM.

As for `CCc1nc(SCC(=O)Nc2ccc3c(c2)OCCO3)c2oc3ccccc3c2n1`, the 50% effective concentration (EC50) was 9.5 µM.

Regarding `CN1CCN(C(=O)c2ccc(COc3ccc(Cl)cc3Cl)cc2)CC1`, the EC50 is 13.3 µM.

For the compound `O=C(N/N=C/c1ccco1)c1cc(-c2ccc3ccccc3c2)n[nH]1`, the EC50 is 9.25 µM.

For `Nc1c(C(=O)C2CC2)sc2nc(-c3cccs3)cc(C(F)(F)F)c12`, the EC50 is 8.07 µM.

In the case of `Cc1ccc2[nH]c3c(N4CCN(Cc5ccc6c(c5)OCO6)CC4)ncnc3c2c1`, the EC50 was 9.97 µM.

Turning to `O=C(CCC1CCCC1)c1c(O)c2ccccc2oc1=O`, the EC50 is 4.67 µM.

For the compound `CCOC(=O)COc1ccc(S(=O)(=O)NCCC2=CCCCC2)cc1`, the EC50 is 11.9 µM.

On to `N=c1c2c(-c3ccccc3)c(-c3ccccc3)oc2ncn1CCCN1CCOCC1`, for which the EC50 was 13.6 µM.

Regarding `C=CCN1C(=Nc2cccnc2)SCC1(O)c1ccc(C)cc1` (stereo not drawn), the EC50 is 11.2 µM.

Consider `COc1ccc(CNC(=O)C(C#N)c2nc3ccccc3nc2N2CCN(C)CC2)cc1` (stereo not drawn), for which the EC50 was 6.92 µM.

In the case of `Cc1cc(NC(=O)c2cc(-c3ccncc3)nc3c(C)cccc23)no1`, the EC50 was 6.87 µM.

Turning to `COC(=O)/C(=C\Nc1ccc(Cl)cc1Cl)NC(=O)c1ccc(Cl)cc1Cl`, the EC50 was 7.64 µM.

For the compound `Oc1ccccc1/C=N/Nc1nccnc1Cl`, the 50% effective concentration (EC50) is 6.28 µM.

`O=C(Nc1ccc2nn(-c3ccccc3)nc2c1)c1ccc2c(c1)OCO2`: the EC50 is 20.8 µM.

Take `Cc1nn(Cc2c(Cl)cccc2Cl)c(C)c1NC(=O)c1cc(C(C)C)on1`: the EC50 is 13.6 µM.

As for `CCOC(=O)N1CCN(c2ncnc3c2oc2nc(C(C)C)c4c(c23)CCC4)CC1`, the EC50 was 19.4 µM.

Regarding `Cc1cc(C)n(-c2nc(SCC(=O)N3CCCC3)c3c4c(sc3n2)CCCC4)n1`, the EC50 is 19.4 µM.

On to `CCCCc1nc2sc3c(SCC(=O)NCc4ccco4)ncnc3c2c2c1CCC2`, for which the EC50 was 13.4 µM.

On to `COc1ccc(CNC(=O)c2c(N)n(CCCN3CCOCC3)c3nc4ccccc4nc23)cc1`, for which the EC50 is 10 µM.

As to `CCCCOc1ccc(C(=O)C(CN2CCOCC2)c2ccccc2)cc1` (stereo not drawn), the EC50 is 3.08 µM.

For the compound `CC1=CC(C)(C)Nc2ccc(OC(=O)c3cccnc3)cc21`, the EC50 is 12.3 µM.

For `COc1ccc(C(=O)C(CN2CCOCC2)c2ccccc2)cc1` (stereo not drawn), the EC50 is 11.7 µM.

For the compound `CCCCC(=O)O[C@H]1CC[C@H]2[C@@H]3CCc4cc(O)ccc4[C@H]3CC[C@]12C`, the EC50 was 7.16 µM.

Regarding `Cc1nn(-c2ccc(Cl)cc2)c2sc(C(=O)N3CCN(c4ccccn4)CC3)cc12`, the EC50 is 19 µM.

`COc1ccccc1N1CCN(CC(=O)c2c(C)[nH]c3cc(C)ccc23)CC1`: the EC50 was 10.2 µM.

With `CN1CCN(Cc2cc(COCc3ccccc3)c3cccnc3c2O)CC1`, the EC50 was 6.08 µM.

For `CCC(C)NC(=O)c1c(N)n(/N=C/c2cccnc2)c2nc3ccccc3nc12` (stereo not drawn), the EC50 is 12.6 µM.

Turning to `COc1ccc(C(=O)C(CN2CCOCC2)c2ccccc2)cc1F` (stereo not drawn), the EC50 was 7.19 µM.

For the compound `CCCCCCn1c(C)nc2c(c1=O)c1nc3ccccc3nc1n2/N=C/c1ccco1`, the 50% effective concentration (EC50) is 14.5 µM.

On to `CCN(CC)c1cc(C)c2cc(NC(=O)c3ccc(Br)o3)ccc2n1`, for which the EC50 was 11.3 µM.

For the compound `Cc1ccc(-c2nc3cccnc3o2)cc1NC(=O)COc1ccc(C(C)(C)C)cc1`, the EC50 is 9 µM.
